In brackets after ≈: the same amount, converted by molar mass.
Legend:
Type in all cases: functional
[1] = system: Candida albicans; experiment: Antifungal activity against Candida albicans by serial dilution method
Outline: (§1)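 Broth serial dilution in 96-well microplates against a panel of five human pathogenic fungi. Activity is reported as the minimal inhibitory concentration (MIC), and fluconazole served as the positive control.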

[2] = system: Cryptococcus neoformans; experiment: Antifungal activity against Cryptococcus neoformans by serial dilution method; outline: as §1
[3] = system: Trichophyton rubrum; experiment: Antifungal activity against Trichophyton rubrum clinical isolate by serial dilution method; outline: as §1
[4] = system: Nannizzia gypsea; experiment: Antifungal activity against Microsporum gypseum clinical isolate by serial dilution method; outline: as §1
[5] = system: Candida parapsilosis; experiment: Antifungal activity against Candida parapsilosis clinical isolate by serial dilution method; conditions: Lodderomyces parapsilosis; outline: as §1
[6] = system: Trichophyton rubrum; experiment: Antifungal activity against Trichophyton rubrum

`OC(Cn1cncn1)(Cn1cncn1)c1ccc(F)cc1F` [FLUCONAZOLE] was tested. Which MIC [1] did it give?
The MIC was 0.25 µg/mL (≈ 0.816 µM).

And the MIC [2]?
The MIC was 1 µg/mL (≈ 3.27 µM).

And the MIC [3]?
The MIC was 0.25 µg/mL (≈ 0.816 µM).

And the MIC [4]?
The MIC was 0.5 µg/mL (≈ 1.63 µM).

What about the MIC [5] of the same compound?
The MIC was 32 µg/mL (≈ 104 µM).

What does the source list for `COc1ccc2c(=O)c(C#CCOC(=O)c3cc([N+](=O)[O-])cc([N+](=O)[O-])c3)coc2c1`?
MIC [1]: > 100 µg/mL; MIC [2]: > 100 µg/mL; MIC [3]: 50 µg/mL (≈ 118 µM); MIC [4]: 50 µg/mL (≈ 118 µM); MIC [5]: > 100 µg/mL

How did the MIC [1] turn out when `COc1ccc2c(=O)c(C#CCO)coc2c1` was run?
Its MIC is over 100 µg/mL.

And the MIC [2]?
Its MIC is over 100 µg/mL.

What about the MIC [3] of the same compound?
Its MIC is over 100 µg/mL.

What about the MIC [4] of the same compound?
Its MIC is over 100 µg/mL.

And the MIC [5]?
The MIC was over 100 µg/mL.

How did the MIC [1] turn out when `COc1ccc2c(=O)c(C#CCOC(=O)Cc3ccccc3)coc2c1` was run?
The MIC was over 100 µg/mL.

And the MIC [2]?
The MIC was over 100 µg/mL.

What about the MIC [3] of the same compound?
Its MIC is over 100 µg/mL.

And the MIC [4]?
The MIC was over 100 µg/mL.

And the MIC [5]?
The MIC was over 100 µg/mL.

Which MIC [1] does the source give for `COc1ccc2c(=O)c(C#CCOC(C)=O)coc2c1` here?
The MIC was over 100 µg/mL.

And the MIC [2]?
The MIC was over 100 µg/mL.

What about the MIC [3] of the same compound?
The MIC was over 100 µg/mL.

And the MIC [4]?
Its MIC is 25 µg/mL (≈ 91.8 µM).

What about the MIC [5] of the same compound?
The MIC was over 100 µg/mL.

`COc1ccc2c(=O)c(C#CCOC(=O)Cc3ccccc3Cl)coc2c1` was tested. Which MIC [1] did it give?
Its MIC is over 100 µg/mL.

And the MIC [2]?
The MIC was over 100 µg/mL.

What about the MIC [3] of the same compound?
The MIC was 50 µg/mL (≈ 131 µM).

And the MIC [4]?
Its MIC is 50 µg/mL (≈ 131 µM).

What about the MIC [5] of the same compound?
The MIC was over 100 µg/mL.

For `CCCC(=O)OCC#Cc1coc2cc(OC)ccc2c1=O`, which MIC [1] is on record?
The MIC was 12.5 µg/mL (≈ 41.6 µM).

And the MIC [2]?
The MIC was 50 µg/mL (≈ 166 µM).

What about the MIC [3] of the same compound?
Its MIC is 12.5 µg/mL (≈ 41.6 µM).

What about the MIC [4] of the same compound?
The MIC was 25 µg/mL (≈ 83.2 µM).

What about the MIC [5] of the same compound?
Its MIC is 50 µg/mL (≈ 166 µM).

With `CCCCC(=O)OCC#Cc1coc2cc(OC)ccc2c1=O` as the compound, how does the MIC [1] read?
The MIC was 25 µg/mL (≈ 79.5 µM).

What about the MIC80 [6] of the same compound?
Its MIC80 is 1.5 µg/mL (≈ 4.77 µM).

What about the MIC [2] of the same compound?
Its MIC is 25 µg/mL (≈ 79.5 µM).

What about the MIC [3] of the same compound?
Its MIC is 1.5 µg/mL (≈ 4.77 µM).

What about the MIC [4] of the same compound?
Its MIC is 25 µg/mL (≈ 79.5 µM).

What about the MIC [5] of the same compound?
The MIC was 25 µg/mL (≈ 79.5 µM).

How did the MIC [1] turn out when `CCCCCCC(=O)OCC#Cc1coc2cc(OC)ccc2c1=O` was run?
The MIC was over 100 µg/mL.

What about the MIC [2] of the same compound?
Its MIC is over 100 µg/mL.

And the MIC [3]?
Its MIC is over 100 µg/mL.

What about the MIC [4] of the same compound?
Its MIC is over 100 µg/mL.

What about the MIC [5] of the same compound?
The MIC was over 100 µg/mL.

Which MIC [1] does the source give for `COc1ccc2c(=O)c(C#CCOC(=O)c3ccc([N+](=O)[O-])cc3)coc2c1` here?
Its MIC is over 100 µg/mL.

And the MIC [2]?
The MIC was over 100 µg/mL.

What about the MIC [3] of the same compound?
The MIC was over 100 µg/mL.

And the MIC [4]?
The MIC was over 100 µg/mL.

What about the MIC [5] of the same compound?
Its MIC is over 100 µg/mL.

For `COc1ccc2c(=O)c(C#CCOC(=O)CCCCC(C)C)coc2c1`, which MIC [1] is on record?
Its MIC is over 100 µg/mL.

What about the MIC [2] of the same compound?
The MIC was 50 µg/mL (≈ 140 µM).

What about the MIC [3] of the same compound?
The MIC was 12.5 µg/mL (≈ 35.1 µM).

And the MIC [4]?
The MIC was 12.5 µg/mL (≈ 35.1 µM).

And the MIC [5]?
The MIC was 25 µg/mL (≈ 70.1 µM).

`COc1ccc2c(=O)c(C#CCOC(=O)C(C)C)coc2c1` was tested. Which MIC [1] did it give?
Its MIC is 50 µg/mL (≈ 166 µM).

What about the MIC [2] of the same compound?
Its MIC is 50 µg/mL (≈ 166 µM).

And the MIC [3]?
Its MIC is 3.12 µg/mL (≈ 10.4 µM).

And the MIC [4]?
Its MIC is 25 µg/mL (≈ 83.2 µM).

What about the MIC [5] of the same compound?
The MIC was 12.5 µg/mL (≈ 41.6 µM).

Which results are given for `COc1ccc2c(=O)c(C#CCOC(=O)CC(C)C)coc2c1`?
MIC [1]: > 100 µg/mL; MIC [2]: 50 µg/mL (≈ 159 µM); MIC [3]: 6.25 µg/mL (≈ 19.9 µM); MIC [4]: 25 µg/mL (≈ 79.5 µM); MIC [5]: 50 µg/mL (≈ 159 µM)

`COc1ccc2c(=O)c(C#CCOC(=O)C3CCCCC3)coc2c1` was tested. Which MIC [1] did it give?
Its MIC is over 100 µg/mL.

And the MIC [2]?
Its MIC is over 100 µg/mL.

What about the MIC [3] of the same compound?
Its MIC is over 100 µg/mL.

What about the MIC [4] of the same compound?
The MIC was over 100 µg/mL.

What about the MIC [5] of the same compound?
The MIC was over 100 µg/mL.

Which results are given for `COc1ccc2c(=O)c(C#CCOC(=O)c3ccccc3)coc2c1`?
MIC [1]: > 100 µg/mL; MIC [2]: > 100 µg/mL; MIC [3]: > 100 µg/mL; MIC [4]: > 100 µg/mL; MIC [5]: > 100 µg/mL

Which MIC [1] does the source give for `CCCCCC(=O)OCC#Cc1coc2cc(OC)ccc2c1=O` here?
The MIC was over 100 µg/mL.

And the MIC [2]?
Its MIC is over 100 µg/mL.

What about the MIC [3] of the same compound?
Its MIC is 25 µg/mL (≈ 76.1 µM).

What about the MIC [4] of the same compound?
The MIC was 12.5 µg/mL (≈ 38.1 µM).

What about the MIC [5] of the same compound?
Its MIC is 50 µg/mL (≈ 152 µM).

What does the source list for `CCC(=O)OCC#Cc1coc2cc(OC)ccc2c1=O`?
MIC [1]: 25 µg/mL (≈ 87.3 µM); MIC [2]: 25 µg/mL (≈ 87.3 µM); MIC [3]: 6.25 µg/mL (≈ 21.8 µM); MIC [4]: 12.5 µg/mL (≈ 43.7 µM); MIC [5]: 25 µg/mL (≈ 87.3 µM)

Which MIC [1] does the source give for `CCCCCCCC(=O)OCC#Cc1coc2cc(OC)ccc2c1=O` here?
Its MIC is over 100 µg/mL.

What about the MIC [2] of the same compound?
The MIC was over 100 µg/mL.

And the MIC [3]?
Its MIC is over 100 µg/mL.

What about the MIC [4] of the same compound?
The MIC was over 100 µg/mL.

What about the MIC [5] of the same compound?
Its MIC is over 100 µg/mL.

`COc1ccc2c(=O)c(C#CCOC(=O)Cc3ccc(Cl)cc3)coc2c1` was tested. Which MIC [1] did it give?
Its MIC is over 100 µg/mL.

What about the MIC [2] of the same compound?
Its MIC is over 100 µg/mL.

What about the MIC [3] of the same compound?
The MIC was over 100 µg/mL.

What about the MIC [4] of the same compound?
Its MIC is over 100 µg/mL.

What about the MIC [5] of the same compound?
The MIC was over 100 µg/mL.

`COc1ccc2c(=O)c(C#CCOC(=O)C3C(C)(C)C3(C)C)coc2c1` was tested. Which MIC [1] did it give?
Its MIC is over 100 µg/mL.

And the MIC [2]?
The MIC was over 100 µg/mL.

What about the MIC [3] of the same compound?
The MIC was over 100 µg/mL.

What about the MIC [4] of the same compound?
The MIC was 12.5 µg/mL (≈ 35.3 µM).

What about the MIC [5] of the same compound?
Its MIC is over 100 µg/mL.
